Experimental findings from ChEMBL document CHEMBL5120825, “The azulene scaffold from a medicinal chemist's perspective: Physicochemical and in vitro parameters relevant for drug discovery” (Eur J Med Chem, 2022) are described below.

≈ marks a conversion by molar mass, not a printed value.

Chain of Cytochrome P450 3A4 (P08684 whole entry): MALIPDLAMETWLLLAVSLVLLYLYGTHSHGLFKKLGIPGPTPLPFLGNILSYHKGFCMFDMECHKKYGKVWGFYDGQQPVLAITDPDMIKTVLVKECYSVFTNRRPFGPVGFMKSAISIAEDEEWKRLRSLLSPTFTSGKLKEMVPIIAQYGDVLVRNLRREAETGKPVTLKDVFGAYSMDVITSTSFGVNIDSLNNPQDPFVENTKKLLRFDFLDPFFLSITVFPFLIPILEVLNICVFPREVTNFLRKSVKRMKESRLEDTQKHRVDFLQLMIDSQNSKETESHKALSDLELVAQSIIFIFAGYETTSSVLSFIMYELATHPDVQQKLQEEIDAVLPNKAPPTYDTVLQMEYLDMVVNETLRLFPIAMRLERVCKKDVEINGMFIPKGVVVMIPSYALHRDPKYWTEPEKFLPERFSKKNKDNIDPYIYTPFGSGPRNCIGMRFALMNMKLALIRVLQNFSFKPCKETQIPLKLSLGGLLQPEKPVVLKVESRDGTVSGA

System in the first series: not listed separately
Description: Dissociation constant, pKa of the compound by dip probe absorption spectroscopy. Format: physicochemical.
Details: not given
What is called pKa is the negative logarithm of the acid dissociation constant. The molecule `O=C(O)c1c[nH]c2ccccc12` had a pKa of 5.29.

Molecule `O=C(O)c1ccc2cccccc1-2` returned a pKa of 5.1.

System in another series: not listed separately
As to the kind of experiment: Photostability of the compound assessed as compound degradation administered as aqueous solution irradiated with UV and measured after 24 hrs by HPLC analysis.
Details: not given
Turning to `CN(C)C(=O)c1c[nH]c2ccccc12`, the degraded at 24 h was below 0.5%.

Take `CN(C)C(=O)c1cn(C)c2ccccc12`: the degraded at 24 h was below 0.5%.

Regarding `CN(C)C(=O)c1cccc2ccccc12`, the degraded at 24 h was below 0.5%.

System in the next series: not listed separately
Description: Cytotoxicity against human HepG2 cells assessed as cell growth inhibition incubated for 24 hrs by MTT assay. The series is classed as toxicity, cell-based.
Details: not given
In a few lines: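 HepG2 human hepatoma cells were exposed to compound at concentrations up to 400 µM and viability was read by MTT. The result is given in µM.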
A general note: Tetrazolium assays rely on reduction of a dye to a coloured formazan, in cell work by metabolically active cells.
In general, EC50 refers to the concentration at which the effect is half-maximal. Take `NC(=O)C1CCN(C(=O)c2ccc3cccccc2-3)CC1`: the EC50 at 24 h was above 400 µM.

Take `COCC(=O)Nc1cc2cccccc-2c1`: the EC50 at 24 h is above 400 µM.

For another series, the target named is Cytochrome P450 2C9 (Homo sapiens, UniProt P11712). Description: Inhibition of CYP2C9 in human liver microsomes using diclofenac as substrate preincubated with compound followed by NADPH addition by LC-MS/MS analysis. Format: ADME, Microsome.
Chain of Cytochrome P450 2C9 (P11712 whole entry): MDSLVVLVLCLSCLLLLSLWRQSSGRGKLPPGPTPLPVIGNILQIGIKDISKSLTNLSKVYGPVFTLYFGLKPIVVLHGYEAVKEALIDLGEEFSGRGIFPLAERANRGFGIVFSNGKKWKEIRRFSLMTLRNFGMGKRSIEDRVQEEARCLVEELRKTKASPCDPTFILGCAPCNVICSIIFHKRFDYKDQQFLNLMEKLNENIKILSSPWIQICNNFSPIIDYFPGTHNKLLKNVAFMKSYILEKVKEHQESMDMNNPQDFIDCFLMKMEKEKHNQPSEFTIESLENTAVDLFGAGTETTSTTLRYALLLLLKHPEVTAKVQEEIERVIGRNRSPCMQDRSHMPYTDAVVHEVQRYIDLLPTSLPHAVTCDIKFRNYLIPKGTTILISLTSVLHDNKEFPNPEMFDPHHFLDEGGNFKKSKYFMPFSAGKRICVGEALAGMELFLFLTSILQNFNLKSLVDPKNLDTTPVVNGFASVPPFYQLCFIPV
Details: not given
(Liver microsomes are vesicles of endoplasmic reticulum, rich in cytochrome P450 enzymes.)
Broadly, the IC50 is the concentration at which inhibition is half-maximal. In the case of `NC(=O)C1CCN(C(=O)c2ccc3cccccc2-3)CC1`, the IC50 was above 50 µM.

Take `O=C(O)c1ccc2c(C(=O)c3ccccc3)cc(C(=O)c3ccccc3)c-2cc1`: the IC50 is 12 µM.

Take `O=C(O)c1ccc2ccc(C(=O)c3ccc(C(F)(F)F)cc3)c-2cc1`: the IC50 is above 50 µM.

Take `COCC(=O)Nc1cc2cccccc-2c1`: the IC50 was above 50 µM.

Regarding `COc1cccc(C(=O)c2ccc3ccc(C(=O)O)ccc2-3)c1`, the IC50 was above 50 µM.

Another series addresses T1, Cytochrome P450 2C8 (Homo sapiens, UniProt P10632).
T1 sequence (P10632 whole entry): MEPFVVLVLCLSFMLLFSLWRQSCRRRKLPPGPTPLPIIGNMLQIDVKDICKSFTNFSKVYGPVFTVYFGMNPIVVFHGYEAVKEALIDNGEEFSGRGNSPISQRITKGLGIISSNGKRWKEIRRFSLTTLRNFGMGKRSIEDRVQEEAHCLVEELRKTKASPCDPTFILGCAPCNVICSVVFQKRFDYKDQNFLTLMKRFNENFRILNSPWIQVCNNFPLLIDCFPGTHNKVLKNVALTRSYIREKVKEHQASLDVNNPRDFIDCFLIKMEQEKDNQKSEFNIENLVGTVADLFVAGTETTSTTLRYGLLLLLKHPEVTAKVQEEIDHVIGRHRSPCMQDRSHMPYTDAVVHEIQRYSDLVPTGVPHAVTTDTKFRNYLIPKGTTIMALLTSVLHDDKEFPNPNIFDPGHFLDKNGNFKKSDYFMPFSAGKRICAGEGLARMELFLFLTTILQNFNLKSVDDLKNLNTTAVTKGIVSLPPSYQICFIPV
Description: Inhibition of CYP2C8 in human liver microsomes using amodiaquine as substrate preincubated with compound followed by NADPH addition by LC-MS/MS analysis.
Details: not given
The series is classed as ADME, Microsome.
As for `NC(=O)C1CCN(C(=O)c2ccc3cccccc2-3)CC1`, the IC50 was above 50 µM.

`O=C(O)c1ccc2c(C(=O)c3ccccc3)cc(C(=O)c3ccccc3)c-2cc1`: the concentration for half-maximal inhibition (IC50) came out at 1.5 µM.

As for `O=C(O)c1ccc2ccc(C(=O)c3ccc(C(F)(F)F)cc3)c-2cc1`, the IC50 was 13 µM.

For `COCC(=O)Nc1cc2cccccc-2c1`, the IC50 was above 50 µM.

Take `COc1cccc(C(=O)c2ccc3ccc(C(=O)O)ccc2-3)c1`: the IC50 was 22 µM.

The target in a further series is Cytochrome P450 2D6 (Homo sapiens, UniProt P10635). Description: Inhibition of CYP2D6 in human liver microsomes using dextromethorphan as substrate preincubated with compound followed by NADPH addition by LC-MS/MS analysis. Format: ADME, Microsome.
Chain of Cytochrome P450 2D6 (P10635 whole entry): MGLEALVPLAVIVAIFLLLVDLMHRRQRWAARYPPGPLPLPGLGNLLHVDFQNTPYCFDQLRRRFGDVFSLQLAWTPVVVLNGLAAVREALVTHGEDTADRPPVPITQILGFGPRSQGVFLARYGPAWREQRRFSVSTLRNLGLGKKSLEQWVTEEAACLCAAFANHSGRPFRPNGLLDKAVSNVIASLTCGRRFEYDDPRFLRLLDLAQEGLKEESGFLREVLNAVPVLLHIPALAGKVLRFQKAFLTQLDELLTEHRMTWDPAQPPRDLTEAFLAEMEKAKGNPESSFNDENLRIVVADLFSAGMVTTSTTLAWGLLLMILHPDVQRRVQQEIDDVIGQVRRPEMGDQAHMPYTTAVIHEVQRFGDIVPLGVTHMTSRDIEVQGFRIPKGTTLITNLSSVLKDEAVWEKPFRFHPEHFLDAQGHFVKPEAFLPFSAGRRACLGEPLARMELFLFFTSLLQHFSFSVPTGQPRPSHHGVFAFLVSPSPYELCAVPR
Details: not given
Turning to `NC(=O)C1CCN(C(=O)c2ccc3cccccc2-3)CC1`, the IC50 was above 50 µM.

For the molecule `O=C(O)c1ccc2c(C(=O)c3ccccc3)cc(C(=O)c3ccccc3)c-2cc1`, the half-maximal inhibitory concentration (IC50) was above 50 µM.

With `O=C(O)c1ccc2ccc(C(=O)c3ccc(C(F)(F)F)cc3)c-2cc1`, the IC50 is above 50 µM.

Consider `COCC(=O)Nc1cc2cccccc-2c1`, for which the 50% inhibitory concentration (IC50) was above 50 µM.

In the case of `COc1cccc(C(=O)c2ccc3ccc(C(=O)O)ccc2-3)c1`, the half-inhibitory concentration (IC50) was above 50 µM.

The target of a further series is Cytochrome P450 2C19 (Homo sapiens, UniProt P33261). As to the kind of experiment: Inhibition of CYP2C19 in human liver microsomes using mephenytoin as substrate preincubated with compound followed by NADPH addition by LC-MS/MS analysis.
Chain of Cytochrome P450 2C19 (P33261 whole entry): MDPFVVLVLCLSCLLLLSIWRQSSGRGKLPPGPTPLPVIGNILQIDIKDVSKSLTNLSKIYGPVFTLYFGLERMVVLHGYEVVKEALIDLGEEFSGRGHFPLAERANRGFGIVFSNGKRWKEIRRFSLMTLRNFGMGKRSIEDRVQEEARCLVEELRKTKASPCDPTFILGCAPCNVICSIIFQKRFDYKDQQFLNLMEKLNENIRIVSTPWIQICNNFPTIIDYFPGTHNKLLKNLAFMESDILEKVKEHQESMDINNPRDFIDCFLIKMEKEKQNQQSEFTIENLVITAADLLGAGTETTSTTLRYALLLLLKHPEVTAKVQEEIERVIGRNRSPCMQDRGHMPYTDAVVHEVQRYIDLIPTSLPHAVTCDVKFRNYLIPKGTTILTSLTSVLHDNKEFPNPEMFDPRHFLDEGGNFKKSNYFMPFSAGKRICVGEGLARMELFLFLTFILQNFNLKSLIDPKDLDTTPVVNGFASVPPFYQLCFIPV
Details: not given
Format: ADME, Microsome.
On to `NC(=O)C1CCN(C(=O)c2ccc3cccccc2-3)CC1`, for which the IC50 was above 50 µM.

On to `O=C(O)c1ccc2c(C(=O)c3ccccc3)cc(C(=O)c3ccccc3)c-2cc1`, for which the IC50 is above 50 µM.

Turning to `O=C(O)c1ccc2ccc(C(=O)c3ccc(C(F)(F)F)cc3)c-2cc1`, the IC50 was above 50 µM.

Turning to `COCC(=O)Nc1cc2cccccc-2c1`, the half-inhibitory concentration (IC50) came to 22 µM.

Turning to `COc1cccc(C(=O)c2ccc3ccc(C(=O)O)ccc2-3)c1`, the half-maximal inhibitory concentration (IC50) is above 50 µM.

Another series has as its target Cytochrome P450 3A4 (Homo sapiens, UniProt P08684). As to the kind of experiment: Inhibition of CYP3A4 in human liver microsomes using midazolam as substrate preincubated with compound followed by NADPH addition by LC-MS/MS analysis.
Details: not given
The series is classed as ADME, Microsome.
On to `NC(=O)C1CCN(C(=O)c2ccc3cccccc2-3)CC1`, for which the IC50 was above 50 µM.

With `O=C(O)c1ccc2c(C(=O)c3ccccc3)cc(C(=O)c3ccccc3)c-2cc1`, the IC50 is above 50 µM.

As to `O=C(O)c1ccc2ccc(C(=O)c3ccc(C(F)(F)F)cc3)c-2cc1`, the IC50 is above 50 µM.

For the molecule `COCC(=O)Nc1cc2cccccc-2c1`, the concentration for half-maximal inhibition (IC50) was above 50 µM.

Take `COc1cccc(C(=O)c2ccc3ccc(C(=O)O)ccc2-3)c1`: the half-maximal inhibitory concentration (IC50) was above 50 µM.

System in the next series: not listed separately
As to the kind of experiment: Lipophilicity, logP of the compound. Format: physicochemical. Particulars: octanol/water.
In general, logP refers to the decadic logarithm of the partition coefficient of the neutral form, usually between octanol and water. Read a low logP as a more hydrophilic compound. `NC(=O)C1CCN(C(=O)c2ccc3cccccc2-3)CC1`: the logP is recorded as 0.6.

In turn, `CN(C)C(=O)c1c[nH]c2ccccc12` displayed a lipophilicity (logP) of 0.4.

`CN(C)C(=O)c1cn(C)c2ccccc12` displayed a lipophilicity (logP) of 1.3.

Molecule `CN(C)C(=O)c1cccc2ccccc12` displayed a logP of 1.8.

In turn, `CN(C)C(=O)Cc1ccc2ccccc2c1` gave a logP of 2.4.

System in the next series: not listed separately
Description: Permeability of the compound at pH 7.4 by PAMPA assay. The series is classed as ADME. Particulars: read-out: permeability.
For the molecule `NC(=O)C1CCN(C(=O)c2ccc3cccccc2-3)CC1`, the Papp was 0.5 ×10⁻⁶ cm/s.

As to `CN(C)C(=O)c1c[nH]c2ccccc12`, the Papp came out at 2.2 ×10⁻⁶ cm/s.

`CN(C)C(=O)c1cn(C)c2ccccc12`: the Papp came out at 6.7 ×10⁻⁶ cm/s.

As to `CN(C)C(=O)c1cccc2ccccc12`, the Papp was determined as 8.3 ×10⁻⁶ cm/s.

Take `CN(C)C(=O)Cc1ccc2ccccc2c1`: the Papp was determined as 4.7 ×10⁻⁶ cm/s.

System in the next series: not listed separately
As to the kind of experiment: Aqueous solubility of the compound at pH 2.2 incubated for 24 hrs under shaking condition by LC-UV analysis. Format: physicochemical. The conditions noted are these: aqueous medium. In a few lines:
(§1)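 The highest concentration tested was 250 μM, so results are capped at that level. Values are reported in µg/ml.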
The term thermodynamic solubility denotes solubility found after equilibrating the solid with the medium. `NC(=O)C1CCN(C(=O)c2ccc3cccccc2-3)CC1` showed a thermodynamic solubility at 24 h above 71 µg/mL.

`CN(C)C(=O)c1c[nH]c2ccccc12` returned a solubility (thermodynamic) at 24 h above 47 µg/mL.

In turn, `CN(C)C(=O)c1cn(C)c2ccccc12` showed a thermodynamic solubility at 24 h above 51 µg/mL.

In turn, `CN(C)C(=O)c1cccc2ccccc12` gave a thermodynamic solubility at 24 h above 47 µg/mL.

`CN(C)C(=O)Cc1ccc2ccccc2c1` showed a thermodynamic solubility at 24 h of 41 µg/mL (≈ 192 µM).

System in a further series: not listed separately
Description: Aqueous solubility of the compound at pH 4.5 incubated for 24 hrs under shaking condition by LC-UV analysis. The series is classed as physicochemical. Particulars: aqueous medium. The essentials: as §1
In the case of `NC(=O)C1CCN(C(=O)c2ccc3cccccc2-3)CC1`, the solubility (thermodynamic) at 24 h is above 57 µg/mL.

Molecule `CN(C)C(=O)c1c[nH]c2ccccc12` displayed a thermodynamic solubility at 24 h above 47 µg/mL.

The molecule `CN(C)C(=O)c1cn(C)c2ccccc12` had a thermodynamic solubility at 24 h above 51 µg/mL.

For the molecule `CN(C)C(=O)c1cccc2ccccc12`, the thermodynamic solubility at 24 h was above 50 µg/mL.

With `CN(C)C(=O)Cc1ccc2ccccc2c1`, the thermodynamic solubility at 24 h stood at 39 µg/mL (≈ 183 µM).

System in a further series: not listed separately
Description: Aqueous solubility of the compound at pH 6.8 incubated for 24 hrs under shaking condition by LC-UV analysis. Format: physicochemical. The conditions noted are these: aqueous medium. The essentials: as §1
The molecule `NC(=O)C1CCN(C(=O)c2ccc3cccccc2-3)CC1` showed a thermodynamic solubility at 24 h above 58 µg/mL.

For `CN(C)C(=O)c1c[nH]c2ccccc12`, the solubility (thermodynamic) at 24 h was above 44 µg/mL.

In turn, `CN(C)C(=O)c1cn(C)c2ccccc12` had a solubility (thermodynamic) at 24 h above 51 µg/mL.

On to `CN(C)C(=O)c1cccc2ccccc12`, for which the thermodynamic solubility at 24 h was above 43 µg/mL.

Molecule `CN(C)C(=O)Cc1ccc2ccccc2c1` returned a thermodynamic solubility at 24 h of 40 µg/mL (≈ 188 µM).

System in a further series: not listed separately
As to the kind of experiment: Metabolic stability in human liver microsomes assessed as hepatic blood flow at 1 uM preincubated with compound followed by NADPH addition by LC-MS/MS analysis. Format: ADME, Microsome. Particulars: read-out: QH.
`NC(=O)C1CCN(C(=O)c2ccc3cccccc2-3)CC1`: the hepatic extraction ratio at 1 µM was below 0.23.

Turning to `CN(C)C(=O)c1c[nH]c2ccccc12`, the hepatic extraction ratio at 1 µM came to 0.25.

In the case of `CN(C)C(=O)c1cn(C)c2ccccc12`, the hepatic extraction ratio at 1 µM stood at 0.55.

With `CN(C)C(=O)c1cccc2ccccc12`, the hepatic extraction ratio at 1 µM is below 0.23.

Take `CN(C)C(=O)Cc1ccc2ccccc2c1`: the hepatic extraction ratio at 1 µM stood at 0.4.

System in a further series: not listed separately
Description: Octanol-water partition coefficient, logD of the compound at pH 2 by HPLC analysis. The series is classed as physicochemical.
Details: not given
What is called logD is lipophilicity at a set pH, counting ionised and neutral species. `NC(=O)C1CCN(C(=O)c2ccc3cccccc2-3)CC1` registered a logD of 1.2.

As for `CN(C)C(=O)c1c[nH]c2ccccc12`, the pH-dependent lipophilicity (logD) came out at 1.1.

On to `CN(C)C(=O)c1cn(C)c2ccccc12`, for which the logD turned out to be 1.8.

As for `CN(C)C(=O)c1cccc2ccccc12`, the logD was determined as 2.2.

With `CN(C)C(=O)Cc1ccc2ccccc2c1`, the pH-dependent lipophilicity (logD) was found to be 2.7.

System in another series: not listed separately
Description: Octanol-water partition coefficient, logD of the compound at pH 11 by HPLC analysis. The series is classed as physicochemical. The conditions noted are these: read-out: logD.
For the molecule `NC(=O)C1CCN(C(=O)c2ccc3cccccc2-3)CC1`, the logD is 0.6.

Consider `CN(C)C(=O)c1c[nH]c2ccccc12`, for which the logD was 0.4.

Regarding `CN(C)C(=O)c1cn(C)c2ccccc12`, the logD was 1.3.

`CN(C)C(=O)c1cccc2ccccc12`: the logD turned out to be 1.8.

`CN(C)C(=O)Cc1ccc2ccccc2c1`: the pH-dependent lipophilicity (logD) turned out to be 2.4.
